Reference: ChEMBL document CHEMBL2434956, “Investigating the selectivity of metalloenzyme inhibitors” (J Med Chem, 2013)
Active and inactive are the calls of the source. The calls are words filed in the database; no cut-off is given here.

What was measured:
[1] = target: Histone deacetylase 2 (Homo sapiens) (UniProt Q92769); conditions: at 10 µM;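 further: fluorescence readout of HDAC2 deacetylase activity, compound preincubated with HDAC2 5 min before substrate, signal read after 30 min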
[2] = target: T1, 72 kDa type IV collagenase (Homo sapiens, UniProt P08253); assay: Inhibition of human recombinant MMP-2 using Mca-Pro-Leu-Gly-Leu-Dpa-Ala-Arg-NH2.AcOH as substrate at 10 uM preincubated for 30 mins prior to substrate addition measured for 30 mins by fluorescence assay relative to control
How it was run: (§1)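 Human recombinant MMP-2 (1.16 U) or MMP-12 (0.007 U) in 50 mM HEPES, 10 mM CaCl₂, 0.05% Brij-35, pH 7.5, preincubated with inhibitor 30 min at 37 °C; 4 µM OmniMMP peptide then added. Fluorescence rise (ex 320/em 400 nm) over 30 min, as percent of no-inhibitor wells. Triplicate assays, triplicate wells; mean ± SD.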
Target sequence in this assay (P08253 110-660 limits assumed): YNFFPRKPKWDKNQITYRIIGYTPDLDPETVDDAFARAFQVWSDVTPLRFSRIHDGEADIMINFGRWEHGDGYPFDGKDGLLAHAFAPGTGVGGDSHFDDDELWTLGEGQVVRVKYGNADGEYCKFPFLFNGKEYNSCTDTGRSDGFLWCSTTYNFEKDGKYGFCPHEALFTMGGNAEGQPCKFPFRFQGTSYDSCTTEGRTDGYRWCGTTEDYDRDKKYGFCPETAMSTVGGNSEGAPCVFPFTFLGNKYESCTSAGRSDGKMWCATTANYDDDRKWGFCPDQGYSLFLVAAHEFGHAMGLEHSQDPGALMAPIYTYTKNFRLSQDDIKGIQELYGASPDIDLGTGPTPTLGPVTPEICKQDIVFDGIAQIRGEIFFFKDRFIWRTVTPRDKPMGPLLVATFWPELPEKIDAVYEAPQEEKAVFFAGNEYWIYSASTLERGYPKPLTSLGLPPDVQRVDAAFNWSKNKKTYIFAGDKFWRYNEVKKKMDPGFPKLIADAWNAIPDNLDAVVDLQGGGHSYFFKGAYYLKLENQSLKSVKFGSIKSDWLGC

[3] = target: T2, Macrophage metalloelastase (Homo sapiens, UniProt P39900); assay: Inhibition of human recombinant MMP-12 using Mca-Pro-Leu-Gly-Leu-Dpa-Ala-Arg-NH2.AcOH as substrate at 10 uM preincubated for 30 mins prior to substrate addition measured for 30 mins by fluorescence assay relative to control
How it was run: as §1
Target sequence in this assay (P39900 106-470 limits assumed): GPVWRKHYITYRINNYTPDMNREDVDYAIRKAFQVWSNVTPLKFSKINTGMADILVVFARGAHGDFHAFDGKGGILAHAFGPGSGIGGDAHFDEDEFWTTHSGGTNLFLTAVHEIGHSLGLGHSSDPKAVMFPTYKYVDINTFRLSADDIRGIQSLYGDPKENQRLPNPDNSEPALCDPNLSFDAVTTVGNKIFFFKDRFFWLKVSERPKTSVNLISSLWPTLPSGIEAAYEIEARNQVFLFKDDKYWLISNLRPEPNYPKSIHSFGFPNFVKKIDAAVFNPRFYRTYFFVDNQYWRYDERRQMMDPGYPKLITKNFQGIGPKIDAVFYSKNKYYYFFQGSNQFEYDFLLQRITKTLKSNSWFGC

Trypsin (Homo sapiens) = Trypsin (Homo sapiens) (UniProt P07477+P07478+P35030); assay: Inhibition of TPCK-treated trypsin (unknown origin) at 10 uM preincubated for 10 mins prior to substrate addition measured for 30 mins by spectrophotometric analysis; format: protein assay
How it was run: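 Commercial colorimetric kit run per manufacturer; TPCK-treated trypsin (100 mU) in kit buffer, inhibitor at 10 µM; enzyme and inhibitor preincubated 10 min at room temperature before substrate addition.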

[4] = target: T3, Tyrosinase (Agaricus bisporus) (UniProt O42713); assay: Inhibition of mushroom tyrosinase assessed as L-DOPA conversion to melanin at 10 uM preincubated for 10 mins prior to substrate addition measured after 10 mins by spectrophotometric analysis
T3 sequence (whole entry): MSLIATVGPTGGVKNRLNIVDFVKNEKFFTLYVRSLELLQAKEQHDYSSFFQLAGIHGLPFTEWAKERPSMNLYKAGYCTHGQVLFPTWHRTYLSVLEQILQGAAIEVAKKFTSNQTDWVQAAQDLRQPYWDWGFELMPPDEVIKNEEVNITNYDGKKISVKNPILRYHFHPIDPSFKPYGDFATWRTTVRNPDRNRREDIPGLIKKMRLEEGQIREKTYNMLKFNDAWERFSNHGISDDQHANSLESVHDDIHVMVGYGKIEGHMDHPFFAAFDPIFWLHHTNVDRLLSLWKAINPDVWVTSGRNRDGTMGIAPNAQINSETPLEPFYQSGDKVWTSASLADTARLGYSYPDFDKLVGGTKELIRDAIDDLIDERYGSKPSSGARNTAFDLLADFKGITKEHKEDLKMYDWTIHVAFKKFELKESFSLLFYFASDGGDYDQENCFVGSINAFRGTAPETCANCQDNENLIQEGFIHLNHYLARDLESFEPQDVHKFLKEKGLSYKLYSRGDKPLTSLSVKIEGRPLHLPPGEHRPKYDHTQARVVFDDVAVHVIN
How it was run: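 Mushroom tyrosinase (30 U) in 10 mM NaH₂PO₄ pH 6.8 with 10 µM inhibitor, 10 min at room temperature; background A475 taken, L-DOPA (0.5 mM) added, A475 read again after 10 min and background subtracted. No-inhibitor wells set as 100% activity. Triplicate assays, triplicate wells; mean ± SD.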

[5] = target: T2, Macrophage metalloelastase; assay: Inhibition of human recombinant MMP-12 using Mca-Pro-Leu-Gly-Leu-Dpa-Ala-Arg-NH2.AcOH as substrate preincubated for 30 mins prior to substrate addition measured for 30 mins by fluorescence assay
How it was run: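 Human recombinant MMP-12 (0.007 U) was preincubated with inhibitor at 37 °C for 30 min in 50 mM HEPES, 10 mM CaCl₂, 0.05% Brij-35, pH 7.5. OmniMMP substrate was then added, and fluorescence (ex 320/em 400 nm) was followed for 30 min. Activity is the fluorescence increase relative to no-inhibitor wells (set to 100%). Triplicate assays, each with triplicate inhibitor wells; mean ± SD.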
Target sequence in this assay (P39900 whole entry): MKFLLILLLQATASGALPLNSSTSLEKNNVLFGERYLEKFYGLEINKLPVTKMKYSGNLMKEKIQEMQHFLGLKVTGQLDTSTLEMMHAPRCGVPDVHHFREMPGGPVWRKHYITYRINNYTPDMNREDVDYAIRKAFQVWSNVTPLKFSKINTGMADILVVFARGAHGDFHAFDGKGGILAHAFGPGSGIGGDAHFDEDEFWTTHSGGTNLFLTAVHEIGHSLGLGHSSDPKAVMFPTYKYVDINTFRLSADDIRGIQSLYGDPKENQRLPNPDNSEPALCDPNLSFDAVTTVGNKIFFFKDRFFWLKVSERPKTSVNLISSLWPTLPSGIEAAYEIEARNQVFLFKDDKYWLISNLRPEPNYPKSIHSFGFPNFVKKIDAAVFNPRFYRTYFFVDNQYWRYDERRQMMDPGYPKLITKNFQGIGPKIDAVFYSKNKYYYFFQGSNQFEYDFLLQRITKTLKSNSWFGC

[6] = target: Angiotensin-converting enzyme (Homo sapiens) (UniProt P12821); assay: Inhibition of human recombinant ACE/CD143 somatic form using Mca-Pro-Leu-Gly-Leu-Dpa-Ala-Arg-NH2.AcOH as substrate at 10 uM preincubated for 10 mins prior to substrate addition measured for 30 mins by spectrophotometric analysis
Chain of Angiotensin-converting enzyme (Homo sapiens) (P12821 whole entry): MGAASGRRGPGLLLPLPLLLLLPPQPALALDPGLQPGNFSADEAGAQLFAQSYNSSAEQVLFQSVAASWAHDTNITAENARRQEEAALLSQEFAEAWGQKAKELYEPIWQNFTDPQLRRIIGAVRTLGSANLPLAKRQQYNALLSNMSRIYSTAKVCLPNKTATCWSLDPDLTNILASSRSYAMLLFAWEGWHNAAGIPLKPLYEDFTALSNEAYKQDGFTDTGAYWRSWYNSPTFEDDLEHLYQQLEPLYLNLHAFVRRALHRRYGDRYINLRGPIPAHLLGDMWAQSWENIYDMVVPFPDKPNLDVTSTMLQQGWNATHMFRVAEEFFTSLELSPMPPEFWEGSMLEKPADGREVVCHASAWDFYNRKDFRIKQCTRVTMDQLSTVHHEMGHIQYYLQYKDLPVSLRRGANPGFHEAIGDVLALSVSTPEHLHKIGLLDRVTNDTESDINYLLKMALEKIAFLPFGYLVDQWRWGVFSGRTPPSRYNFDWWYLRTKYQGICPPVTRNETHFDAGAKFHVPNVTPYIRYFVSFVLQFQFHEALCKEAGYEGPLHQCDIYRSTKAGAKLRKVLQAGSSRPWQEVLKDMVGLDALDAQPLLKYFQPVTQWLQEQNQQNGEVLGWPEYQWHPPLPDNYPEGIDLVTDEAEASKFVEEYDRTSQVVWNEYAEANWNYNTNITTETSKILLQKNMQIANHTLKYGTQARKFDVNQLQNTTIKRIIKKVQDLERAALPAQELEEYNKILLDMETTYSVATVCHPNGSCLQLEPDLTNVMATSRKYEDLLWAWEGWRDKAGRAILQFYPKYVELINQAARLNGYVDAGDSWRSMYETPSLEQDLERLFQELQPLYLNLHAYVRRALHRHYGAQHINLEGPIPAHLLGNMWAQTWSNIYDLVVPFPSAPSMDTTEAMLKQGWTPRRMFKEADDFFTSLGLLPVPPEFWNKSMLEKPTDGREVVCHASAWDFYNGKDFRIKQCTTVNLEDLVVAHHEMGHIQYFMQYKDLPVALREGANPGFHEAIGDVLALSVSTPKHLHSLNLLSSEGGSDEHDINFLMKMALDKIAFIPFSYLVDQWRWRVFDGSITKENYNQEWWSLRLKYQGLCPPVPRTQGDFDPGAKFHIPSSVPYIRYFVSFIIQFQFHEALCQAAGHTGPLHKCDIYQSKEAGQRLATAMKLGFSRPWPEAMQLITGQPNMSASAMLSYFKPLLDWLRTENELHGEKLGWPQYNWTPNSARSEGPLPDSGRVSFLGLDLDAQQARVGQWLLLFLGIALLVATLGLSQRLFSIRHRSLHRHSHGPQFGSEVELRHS
How it was run: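 Human recombinant somatic ACE/CD143 (20 ng) in 50 mM MES pH 6.5 with inhibitor at 10 µM, preincubated 10 min at 37 °C; OmniMMP fluorogenic peptide (4 µM) then added. Fluorescence (ex 320/em 400 nm) read over 30 min. Data normalized to uninhibited enzyme; triplicate assays, each inhibitor in triplicate; mean ± SD.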

Homo sapiens = species on record: Homo sapiens; assay: Binding affinity to ferritin (unknown origin) assessed as removal of ferric ion at 1 mM measured for 1 hr by UV-vis spectrophotometric analysis
[7] = Inhibition of MMP (unknown origin); design: species or system Homo sapiens
[8] = target: T1, 72 kDa type IV collagenase; assay: Inhibition of human recombinant MMP-2 using Mca-Pro-Leu-Gly-Leu-Dpa-Ala-Arg-NH2.AcOH as substrate preincubated for 30 mins prior to substrate addition measured for 30 mins by fluorescence assay
How it was run: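 Human recombinant MMP-2 (1.16 U) in 50 mM HEPES, 10 mM CaCl₂, 0.05% Brij-35, pH 7.5, is preincubated with inhibitor at 37 °C for 30 min. 4 µM OmniMMP substrate then starts the reaction. Fluorescence (ex 320/em 400 nm) is followed for 30 min. Activity is the fluorescence increase relative to no-inhibitor wells, as a percentage. Three assays, each in triplicate; mean ± SD.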
Target sequence in this assay (P08253 whole entry): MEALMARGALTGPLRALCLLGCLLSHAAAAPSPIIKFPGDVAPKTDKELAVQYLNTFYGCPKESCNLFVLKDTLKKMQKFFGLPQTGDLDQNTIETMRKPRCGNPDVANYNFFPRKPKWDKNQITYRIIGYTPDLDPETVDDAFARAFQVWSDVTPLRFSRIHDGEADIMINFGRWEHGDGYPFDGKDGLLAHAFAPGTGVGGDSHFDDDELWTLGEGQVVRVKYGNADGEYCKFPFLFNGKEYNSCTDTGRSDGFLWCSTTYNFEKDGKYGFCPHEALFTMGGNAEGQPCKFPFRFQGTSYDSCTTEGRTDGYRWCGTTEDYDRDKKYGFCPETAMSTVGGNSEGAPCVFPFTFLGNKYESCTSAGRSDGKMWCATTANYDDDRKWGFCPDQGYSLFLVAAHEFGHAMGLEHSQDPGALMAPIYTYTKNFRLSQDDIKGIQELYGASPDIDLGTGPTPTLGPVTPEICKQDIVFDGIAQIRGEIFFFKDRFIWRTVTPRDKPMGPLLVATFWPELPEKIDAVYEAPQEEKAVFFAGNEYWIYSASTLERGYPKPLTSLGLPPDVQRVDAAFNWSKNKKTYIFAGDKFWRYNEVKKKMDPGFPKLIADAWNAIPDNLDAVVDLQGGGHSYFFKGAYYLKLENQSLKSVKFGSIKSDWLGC

[9] = target: Matrix metalloproteinase-9 (Homo sapiens, UniProt P14780); assay: Inhibition of MMP-9 (unknown origin)
Chain of Matrix metalloproteinase-9 (P14780 whole entry): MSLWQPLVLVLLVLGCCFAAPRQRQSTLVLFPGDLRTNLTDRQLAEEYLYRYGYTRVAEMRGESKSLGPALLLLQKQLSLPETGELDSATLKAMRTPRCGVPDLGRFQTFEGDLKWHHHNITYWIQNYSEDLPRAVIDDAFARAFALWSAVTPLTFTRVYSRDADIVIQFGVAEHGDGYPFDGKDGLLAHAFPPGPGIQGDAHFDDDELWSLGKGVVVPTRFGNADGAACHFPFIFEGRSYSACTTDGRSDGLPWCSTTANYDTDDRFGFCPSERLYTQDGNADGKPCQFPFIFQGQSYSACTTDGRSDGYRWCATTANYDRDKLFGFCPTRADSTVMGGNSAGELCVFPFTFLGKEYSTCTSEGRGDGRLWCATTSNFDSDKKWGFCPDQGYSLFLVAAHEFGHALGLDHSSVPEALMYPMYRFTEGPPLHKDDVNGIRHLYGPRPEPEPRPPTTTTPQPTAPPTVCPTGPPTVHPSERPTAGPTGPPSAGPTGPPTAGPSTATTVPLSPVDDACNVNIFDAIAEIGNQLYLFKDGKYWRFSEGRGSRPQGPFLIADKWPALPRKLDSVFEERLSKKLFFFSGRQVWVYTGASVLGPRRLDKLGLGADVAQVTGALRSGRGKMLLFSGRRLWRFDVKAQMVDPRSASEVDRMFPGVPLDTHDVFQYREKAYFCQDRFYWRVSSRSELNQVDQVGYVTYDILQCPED

Chain of Histone deacetylase 2 (Homo sapiens) (Q92769 whole entry): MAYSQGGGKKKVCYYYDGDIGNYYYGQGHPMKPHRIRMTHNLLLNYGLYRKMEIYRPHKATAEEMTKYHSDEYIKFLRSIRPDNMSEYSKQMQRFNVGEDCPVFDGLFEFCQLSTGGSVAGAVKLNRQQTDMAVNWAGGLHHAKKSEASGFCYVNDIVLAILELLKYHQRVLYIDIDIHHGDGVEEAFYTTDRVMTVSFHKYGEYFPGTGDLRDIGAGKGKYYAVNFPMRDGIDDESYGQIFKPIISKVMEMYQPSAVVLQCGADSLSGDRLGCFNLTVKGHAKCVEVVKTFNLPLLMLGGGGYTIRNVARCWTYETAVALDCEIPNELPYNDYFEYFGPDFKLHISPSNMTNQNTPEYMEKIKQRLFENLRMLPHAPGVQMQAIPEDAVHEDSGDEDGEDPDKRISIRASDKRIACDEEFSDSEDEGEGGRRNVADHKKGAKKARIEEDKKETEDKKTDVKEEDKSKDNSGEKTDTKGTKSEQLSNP

Row | Structure (SMILES) | inhibition [1] | inhibition [2] | inhibition [3] | inhibition (Trypsin (Homo sapiens)) | inhibition [4] | IC50 [5] | inhibition [6] | Activity (Homo sapiens) | IC50 [7] | IC50 [8] | IC50 [9]
1 | CC(=O)Nc1nnc(S(N)(=O)=O)s1 | inactive | Active | Active | inactive | inactive | – | – | – | – | – | –
2 | CC(c1cc2ccccc2s1)N(O)C(N)=O (centres undefined) | inactive | Active | Active | inactive | inactive | – | – | – | – | – | –
3 | O=C(NCc1ccc(-c2ccccc2)cc1)c1cccc(=O)n1O | inactive | 80% | 100% | inactive | inactive | 18 nM | Active | – | – | – | –
4 | O=C(CCCCCCC(=O)Nc1ccccc1)NO | – | < 25% | < 25% | inactive | inactive | – | Active | – | – | – | –
5 | Cc1nc(C(=O)NCc2ccc(F)cc2)c(O)c(=O)[nH]1 | inactive | 50% | Active | inactive | inactive | – | – | – | – | – | –
6 | CC(=O)N(O)CCCCCNC(=O)CCC(=O)N(O)CCCCCNC(=O)CCC(=O)N(O)CCCCCN | inactive | Active | Active | inactive | inactive | – | – | Active | – | – | –
7 | O=C(/C=C/c1ccc(Cl)cc1Cl)NO | Active | < 25% | < 25% | inactive | inactive | – | – | – | – | – | –
8 | C[C@H](CS)C(=O)N1CCC[C@H]1C(=O)O | inactive | < 10% | Active | inactive | inactive | – | – | – | – | – | –
9 | COc1ccc(S(=O)(=O)N(Cc2cccnc2)[C@@H](C(=O)NO)C(C)C)cc1 [CGS-27023A] | inactive | 95% | 95% | inactive | inactive | – | Active | – | 8 nM | – | –
10 | O=C(O)[C@H](Cc1ccccc1)NS(=O)(=O)c1ccc(-c2ccccc2)cc1 | inactive | Active | Active | inactive | inactive | – | inactive | – | – | 240 nM | 310 nM
11 | CC(/C=C/C(=O)NO)=C\[C@@H](C)C(=O)c1ccc(N(C)C)cc1 | Active | – | – | – | – | – | – | – | – | – | –
